Converted amounts (≈) assume the structure as drawn.
Legend:
Format in all cases: cell-based
[1] = tested on: Klebsiella pneumoniae ATCC 2814; assay: MIC and MBC, broth microdilution; settings: ATCC2814, 18 h
In short: (§1)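 Broth microdilution per CLSI. Isolates were revived from glycerol stocks, grown overnight in Mueller-Hinton broth and diluted to 10^6 CFU/mL, then mixed with equal volumes of serially diluted test compound, six wells per concentration. Plates ran 18 h at 37 °C with growth read at OD 570 nm; MIC was the lowest inhibiting concentration. MBC: clear wells streaked on agar for 24 h, 99.9% kill. Triplicate experiments. SI = MDCK IC50/MIC.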

[2] = tested on: Staphylococcus epidermidis ATCC 700565; assay: Synergistic studies, broth microdilution checkerboard; settings: levofloxacin combined with UP5, checkerboard, first no-growth well, triplicate
In short: (§2)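 Checkerboard broth microdilution in Mueller-Hinton broth. Each well held graded concentrations of the peptide and levofloxacin in crossed combination, plus inoculum at 10^6 CFU/mL before mixing. Plates ran 18 h at 37 °C with growth read at OD 570 nm. Combination MICs were determined in triplicate. FIC = sum of combined/alone MIC ratios, with 100 µM used as the denominator when the solo MIC exceeded 100 µM.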

[3] = tested on: Staphylococcus aureus ATCC BAA-44; assay: as above; settings: levofloxacin combined with UP5, checkerboard, first no-growth well, triplicate
In short: as §2

[4] = tested on: Acinetobacter baumannii ATCC 1799; assay: MIC and MBC, broth microdilution; settings: ATCC1799, 18 h
In short: as §1

[5] = tested on: Pseudomonas aeruginosa ATCC 3197; assay: MIC and MBC, broth microdilution; settings: ATCC3197, 18 h
In short: as §1

[6] = tested on: Staphylococcus epidermidis ATCC 700565; assay: MIC and MBC, broth microdilution; settings: ATCC700565, 18 h
In short: as §1

[7] = tested on: Pseudomonas aeruginosa ATCC 3197; assay: Synergistic studies, broth microdilution checkerboard; settings: levofloxacin combined with UP5, checkerboard, first no-growth well, triplicate
[8] = tested on: Enterococcus faecium ATCC 2316; assay: Synergistic studies, broth microdilution checkerboard; settings: levofloxacin combined with UP5, checkerboard, first no-growth well, triplicate
In short: as §2

[9] = tested on: Klebsiella pneumoniae ATCC 2814; assay: as above; settings: levofloxacin combined with UP5, checkerboard, first no-growth well, triplicate
In short: as §2

[10] = tested on: Acinetobacter baumannii ATCC 1799; assay: as above; settings: levofloxacin combined with UP5, checkerboard, first no-growth well, triplicate
In short: as §2

[11] = tested on: Enterococcus faecium ATCC 2316; assay: MIC and MBC, broth microdilution; settings: ATCC2316, 18 h
In short: as §1

## C[C@H]1COc2c(N3CCN(C)CC3)c(F)cc3c(=O)c(C(=O)O)cn1c23 [Levofloxacin, levofloxacin]
[1]
  MIC: > 100 µM
[2]
  MIC in combination, Levofloxacin: 6.25 µM
[3]
  MIC in combination, Levofloxacin: 12.5 µM
[4]
  MIC: > 100 µM
[5]
  MIC: 25 µM (≈ 9.03 µg/mL)
[6]
  MIC: 25 µM (≈ 9.03 µg/mL)
[7]
  MIC in combination, Levofloxacin: 12.5 µM
[8]
  MIC in combination, Levofloxacin: 12.5 µM
[9]
  MIC in combination, Levofloxacin: 25 µM
[10]
  MIC in combination, Levofloxacin: 12.5 µM
[11]
  MIC: 50 µM (≈ 18.1 µg/mL)
